Published values from different studies.
Lines come from different studies, so protocols differ.
BCHE: Cholinesterase (BCHE, Equus caballus, UniProt P81908)
SLC6A4: Sodium-dependent serotonin transporter (SLC6A4, Homo sapiens, UniProt P31645)

With CC=C1[C@H]2C=C(C)C[C@]1(N)c1cc(OC)c(=O)[nH]c1C2 the IC50 was 599 µM (BCHE; enzyme activity, inhibitor, Ellman).
With NC(=O)NO the IC50 was 7.42 µM (Urease (Canavalia ensiformis, UniProt P07374); enzyme activity, inhibitor).
For CN1C[C@H](C(=O)N[C@]2(C)O[C@@]3(O)[C@@H]4CCCN4C(=O)[C@H](Cc4ccccc4)N3C2=O)C[C@@H]2c3cccc4[nH]cc(c34)C[C@H]21, the IC50 was 4.81 µM (D(1A) dopamine receptor (DRD1, Homo sapiens, UniProt P21728); ligand displacement, radioligand).
CC(=O)N1C[C@H](CCN2CC=C(c3c[nH]c4cc(Cl)ccc34)CC2)c2ccccc21 has an IC50 of 0.0818 µM (SLC6A4; ligand displacement, radioligand; cell membranes).
The IC50 of C[C@@H](O)[C@@H]1NC(=O)[C@H](CCCCN)NC(=O)[C@@H](Cc2c[nH]c3ccccc23)NC(=O)[C@H](Cc2ccc(O)cc2)NC(=O)[C@@H](NC(=O)[C@@H](Cc2ccccc2)NC(=O)CCC(C(=O)O)N2CCN(C(CCC(=O)O)C(=O)O)CCN(C(CCC(=O)O)C(=O)O)CC2)CSSC[C@@H](C(=O)N[C@H](CO)[C@@H](C)O)NC1=O (some centres unmarked) is reported as 0.125 µM (Somatostatin receptor type 2 (Rattus norvegicus, UniProt P30680); ligand displacement, radioligand).
With O=P(O)(O)Oc1ccccc1OP(=O)(O)O the IC50 was 69 µM (Signal transducer and activator of transcription 5A, SH2 (Homo sapiens, UniProt P42229); ligand displacement, FP).
The IC50 of CC=C1[C@H]2C=C(C)C[C@]1(N)c1cc(OCCC)c(=O)[nH]c1C2 is reported as 87.3 µM (BCHE; enzyme activity, inhibitor, Ellman).
The IC50 of O=C(CNC(=S)NN=Cc1ccc([N+](=O)[O-])cc1)c1ccc(Cl)cc1 is reported as 425 µM (BCHE; enzyme activity, inhibitor, Ellman).
NC(=O)N1C[C@@H](CCN2CC=C(c3c[nH]c4cc(Cl)ccc34)CC2)c2ccccc21 has an IC50 of 0.169 µM (SLC6A4; ligand displacement, radioligand; cell membranes).
For CC=C1[C@H]2C=C(C)C[C@]1(N)c1cc(OCC)c(=O)[nH]c1C2, the IC50 was 253 µM (BCHE; enzyme activity, inhibitor, Ellman).
O=C(CNC(=S)NN=Cc1ccc([N+](=O)[O-])cc1)c1ccc([N+](=O)[O-])cc1 has an IC50 of 326 µM (BCHE; enzyme activity, inhibitor, Ellman).
With I/C=C/CN1CCN(CCc2ccc3c(c2)CCO3)CC1 the IC50 was 0.00068 µM (Sigma non-opioid intracellular receptor 1 (Sigmar1, Mus musculus, UniProt O55242); ligand displacement, radioligand; cell membranes).
With CC=C1[C@H]2C=C(C)C[C@]1(N)c1cc(I)c(=O)[nH]c1C2 the IC50 was 325 µM (BCHE; enzyme activity, inhibitor, Ellman).
C#CCNc1nc(NCCCCC2CCN(Cc3ccccc3)CC2)c(C#N)c(-c2ccccc2)c1C#N gave an IC50 of 0.61 µM (BCHE; enzyme activity, inhibitor, Ellman).
